As a reminder, the ILS is how much longer treated animals lived than controls.

For eleven compounds, ILS and CC50 results are on record in ChEMBL document CHEMBL3244394, “N7-Substituted 7-aminoactinomycin D analogues. Synthesis and biological properties” (J Med Chem, 1978).

Data set [1] concerns P388. Description: Antitumor activity against mouse P388 cells allografted in BDF1 hybrid mouse assessed as increase of host life span at 150 ug/kg qd for 4 days. The format is functional. Conditions: P388, 96 h. An outline of the steps: (§1)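 P388 leukemia, 10⁶ cells, implanted ip in male BDF₁ mice, seven per group. Compounds given in saline once daily on four successive days starting 1 day after implantation (qd 1-4).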

Data set [2] in a line: Cytotoxicity against human CCRF-CEM cells. Conditions: read-out: ID50 (the source's name). The format is cell-based. In outline:
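In vitro growth-inhibition assay on human lymphoblastic leukemia CCRF-CEM cells grown in suspension culture. The values are relative cytotoxicity.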

The test system of data set [3] is P388. Description: Antitumor activity against mouse P388 cells allografted in BDF1 hybrid mouse assessed as increase of host life span at 800 ug/kg qd for 4 days. The format is functional. Conditions: P388, 96 h. In outline:
as §1

Data set [4] deals with P388. Description: Antitumor activity against mouse P388 cells allografted in BDF1 hybrid mouse assessed as increase of host life span at 500 ug/kg qd for 4 days. It counts as functional. Conditions: P388, 96 h. An outline of the steps: as §1
In data set [5] the test system is P388. The data set can be described thus: Antitumor activity against mouse P388 cells allografted in BDF1 hybrid mouse assessed as increase of host life span at 225 ug/kg qd for 4 days. It counts as functional. Conditions: P388, 96 h. In outline: as §1
In data set [6] the test system is P388. Description: Antitumor activity against mouse P388 cells allografted in BDF1 hybrid mouse assessed as increase of host life span at 1500 ug/kg qd for 4 days. Conditions: P388, 96 h. It counts as functional. In outline:
as §1

The subject of data set [7] is P388. The data set can be described thus: Antitumor activity against mouse P388 cells allografted in BDF1 hybrid mouse assessed as increase of host life span at 200 ug/kg qd for 4 days. The format is functional. Conditions: P388, 96 h. In outline:
as §1

For data set [8], the system named is P388. Description: Antitumor activity against mouse P388 cells allografted in BDF1 hybrid mouse assessed as increase of host life span at 450 ug/kg qd for 4 days. Conditions: P388, 96 h. The format is functional. In outline:
as §1

The subject of data set [9] is P388. The data set can be described thus: Antitumor activity against mouse P388 cells allografted in BDF1 hybrid mouse assessed as increase of host life span at 75 ug/kg qd for 4 days. The format is functional. Conditions: P388, 96 h. In outline: as §1

Values after ≈ are worked out from the molar mass of the structure shown. *1 amine or outer side, *2 acyl side, *3 side chain or, on linkers, in order; H or OH if unused. Where a SMILES comes first, the peptide text is derived from it. Bridges are numbered along the chain shown (N, C = ends). Roman numbers before positions name the chains, in order. [ ]: non-standard residue; d: D form. Actinocin(9to1) = Cc1c2oc3c(C)ccc(C(=O)[*:1])c3nc-2c(C(=O)[*:2])c(N)c1=O; NMeV = CN[C@H](C(=O)O)C(C)C; Sar = CNCC(=O)O

Turning to `Cc1c2oc3c(C)c(N)cc(C(=O)N[C@@H]4C(=O)N[C@H](C(C)C)C(=O)N5CCC[C@H]5C(=O)N(C)CC(=O)N(C)[C@@H](C(C)C)C(=O)O[C@@H]4C)c3nc-2c(C(=O)N[C@@H]2C(=O)N[C@H](C(C)C)C(=O)N3CCC[C@H]3C(=O)N(C)CC(=O)N(C)[C@@H](C(C)C)C(=O)O[C@@H]2C)c(N)c1=O`, the increase in lifespan (ILS) at 0.15 mg/kg in data set [1] turned out to be 164%. In [2], the CC50 amounted to 0.085 µg/mL (≈ 0.0669 µM).

On to `Cc1c2oc3c(C)c(NCc4ccccc4)cc(C(=O)N[C@@H]4C(=O)N[C@H](C(C)C)C(=O)N5CCC[C@H]5C(=O)N(C)CC(=O)N(C)[C@@H](C(C)C)C(=O)O[C@@H]4C)c3nc-2c(C(=O)N[C@@H]2C(=O)N[C@H](C(C)C)C(=O)N3CCC[C@H]3C(=O)N(C)CC(=O)N(C)[C@@H](C(C)C)C(=O)O[C@@H]2C)c(N)c1=O`, for which, in data set [3], the increase in life span (ILS) at 0.8 mg/kg came to 108%. Besides, the CC50 in [2] was found to be 0.25 µg/mL (≈ 0.184 µM).

As for `Cc1c2oc3c(C)c(NCc4ccc(Cl)c(Cl)c4)cc(C(=O)N[C@@H]4C(=O)N[C@H](C(C)C)C(=O)N5CCC[C@H]5C(=O)N(C)CC(=O)N(C)[C@@H](C(C)C)C(=O)O[C@@H]4C)c3nc-2c(C(=O)N[C@@H]2C(=O)N[C@H](C(C)C)C(=O)N3CCC[C@H]3C(=O)N(C)CC(=O)N(C)[C@@H](C(C)C)C(=O)O[C@@H]2C)c(N)c1=O`, the increase in life span (ILS) at 0.5 mg/kg in data set [4] worked out at 192%. For the same compound, the CC50 in [2] is 0.22 µg/mL (≈ 0.154 µM).

`Cc1c2oc3c(C)c(NCc4cccc(Oc5ccccc5)c4)cc(C(=O)N[C@@H]4C(=O)N[C@H](C(C)C)C(=O)N5CCC[C@H]5C(=O)N(C)CC(=O)N(C)[C@@H](C(C)C)C(=O)O[C@@H]4C)c3nc-2c(C(=O)N[C@@H]2C(=O)N[C@H](C(C)C)C(=O)N3CCC[C@H]3C(=O)N(C)CC(=O)N(C)[C@@H](C(C)C)C(=O)O[C@@H]2C)c(N)c1=O`: the increase in lifespan (ILS) at 0.225 mg/kg in data set [5] is 130%. In addition, in data set [2], the CC50 is 0.28 µg/mL (≈ 0.193 µM).

Turning to `Cc1c2oc3c(C)c(NCc4ccc(C(=O)O)cc4)cc(C(=O)N[C@@H]4C(=O)N[C@H](C(C)C)C(=O)N5CCC[C@H]5C(=O)N(C)CC(=O)N(C)[C@@H](C(C)C)C(=O)O[C@@H]4C)c3nc-2c(C(=O)N[C@@H]2C(=O)N[C@H](C(C)C)C(=O)N3CCC[C@H]3C(=O)N(C)CC(=O)N(C)[C@@H](C(C)C)C(=O)O[C@@H]2C)c(N)c1=O`, in data set [4], the ILS at 0.5 mg/kg is 123%. Besides, the CC50 in [2] is 0.26 µg/mL (≈ 0.185 µM).

Regarding `CCCCCCCCNc1cc(C(=O)N[C@@H]2C(=O)N[C@H](C(C)C)C(=O)N3CCC[C@H]3C(=O)N(C)CC(=O)N(C)[C@@H](C(C)C)C(=O)O[C@@H]2C)c2nc3c(C(=O)N[C@@H]4C(=O)N[C@H](C(C)C)C(=O)N5CCC[C@H]5C(=O)N(C)CC(=O)N(C)[C@@H](C(C)C)C(=O)O[C@@H]4C)c(N)c(=O)c(C)c-3oc2c1C`, the increase in lifespan (ILS) at 1.5 mg/kg in [6] was determined as 73%. Also, the CC50 in [2] is 0.27 µg/mL (≈ 0.195 µM).

As to `Cc1c2oc3c(C)c(NCc4ccco4)cc(C(=O)N[C@@H]4C(=O)N[C@H](C(C)C)C(=O)N5CCC[C@H]5C(=O)N(C)CC(=O)N(C)[C@@H](C(C)C)C(=O)O[C@@H]4C)c3nc-2c(C(=O)N[C@@H]2C(=O)N[C@H](C(C)C)C(=O)N3CCC[C@H]3C(=O)N(C)CC(=O)N(C)[C@@H](C(C)C)C(=O)O[C@@H]2C)c(N)c1=O`, in [2], the CC50 was 0.26 µg/mL (≈ 0.193 µM). For the same compound, the ILS at 0.2 mg/kg in data set [7] was 90%.

Take `Cc1c2oc3c(C)c(NCc4ccccn4)cc(C(=O)N[C@@H]4C(=O)N[C@H](C(C)C)C(=O)N5CCC[C@H]5C(=O)N(C)CC(=O)N(C)[C@@H](C(C)C)C(=O)O[C@@H]4C)c3nc-2c(C(=O)N[C@@H]2C(=O)N[C@H](C(C)C)C(=O)N3CCC[C@H]3C(=O)N(C)CC(=O)N(C)[C@@H](C(C)C)C(=O)O[C@@H]2C)c(N)c1=O`: the increase in life span (ILS) at 0.45 mg/kg in data set [8] was 145%. The CC50 in [2] is 0.26 µg/mL (≈ 0.191 µM).

As for `Cc1c2oc3c(C)c(NCc4ccc(C(F)(F)F)cc4)cc(C(=O)N[C@@H]4C(=O)N[C@H](C(C)C)C(=O)N5CCC[C@H]5C(=O)N(C)CC(=O)N(C)[C@@H](C(C)C)C(=O)O[C@@H]4C)c3nc-2c(C(=O)N[C@@H]2C(=O)N[C@H](C(C)C)C(=O)N3CCC[C@H]3C(=O)N(C)CC(=O)N(C)[C@@H](C(C)C)C(=O)O[C@@H]2C)c(N)c1=O`, the ILS at 0.5 mg/kg in data set [4] came out at 100%. Also, in data set [2], the CC50 turned out to be 0.26 µg/mL (≈ 0.182 µM).

`Cc1c2oc3c(C)c(NCc4ccc[nH]4)cc(C(=O)N[C@@H]4C(=O)N[C@H](C(C)C)C(=O)N5CCC[C@H]5C(=O)N(C)CC(=O)N(C)[C@@H](C(C)C)C(=O)O[C@@H]4C)c3nc-2c(C(=O)N[C@@H]2C(=O)N[C@H](C(C)C)C(=O)N3CCC[C@H]3C(=O)N(C)CC(=O)N(C)[C@@H](C(C)C)C(=O)O[C@@H]2C)c(N)c1=O`: the CC50 in data set [2] was 0.26 µg/mL (≈ 0.193 µM). Moreover, the increase in lifespan (ILS) at 0.2 mg/kg in data set [7] came to 90%.

For `Cc1c2oc3c(C)ccc(C(=O)N[C@@H]4C(=O)N[C@H](C(C)C)C(=O)N5CCC[C@H]5C(=O)N(C)CC(=O)N(C)[C@@H](C(C)C)C(=O)O[C@@H]4C)c3nc-2c(C(=O)N[C@@H]2C(=O)N[C@H](C(C)C)C(=O)N3CCC[C@H]3C(=O)N(C)CC(=O)N(C)[C@@H](C(C)C)C(=O)O[C@@H]2C)c(N)c1=O` [DACTINOMYCIN] (I: T[dV]P[Sar][NMeV] / II: T[dV]P[Sar][NMeV]; ester I:1-I:C, II:1-II:C; linker I:N-II:N via Actinocin(9to1)), the increase in lifespan (ILS) at 0.075 mg/kg in data set [9] was determined as 122%. In addition, the CC50 in [2] turned out to be 0.01 µg/mL (≈ 0.00797 µM).
